From publication PMC6506440 (Scientific Reports, 2013)
Where a SMILES comes first, the peptide text is derived from it.

Legend:
[1] = Circular dichroism, percentage helicity; type: physicochemical; conditions: Percentage helicity derived using circular dichroism, peptide free in solution
In short: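 Peptides were N-terminally acetylated and C-terminally amidated, and HPLC-purified to >90% purity. Stapled variants carried an (i, i + 3) hydrocarbon linkage. Percentage helicity was derived from circular dichroism spectra.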

[2] = biological target: T1, Full-length human eIF4E (human, UniProt P06730 1-217); assay: fluorescence polarisation
[3] = biological target: T1, Full-length human eIF4E; assay: SPR
[4] = biological target: T1, Full-length human eIF4E; assay: fluorescence polarisation; remark: listed apart in the source

T1 sequence (P06730 whole entry): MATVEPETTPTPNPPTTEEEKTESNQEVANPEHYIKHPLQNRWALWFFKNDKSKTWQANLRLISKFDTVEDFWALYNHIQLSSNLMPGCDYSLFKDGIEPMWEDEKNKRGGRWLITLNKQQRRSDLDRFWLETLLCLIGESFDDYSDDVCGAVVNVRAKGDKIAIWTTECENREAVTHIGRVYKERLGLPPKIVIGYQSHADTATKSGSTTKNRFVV

Molecule: CC(=O)N[C@@H](CCCCN)C(=O)N[C@@H](CCCCN)C(=O)N[C@@H](CCCNC(=N)N)C(=O)N[C@@H](Cc1ccc(O)cc1)C(=O)N[C@@H](CO)C(=O)N[C@@H](CCCNC(=N)N)C(=O)N[C@@H](CCC(=O)O)C(=O)N[C@@H](Cc1ccccc1)C(=O)N[C@@H](CC(C)C)C(=O)N[C@@H](CC(C)C)C(=O)NCC(=O)N[C@@H](Cc1ccccc1)C(N)=O [eIF4G^D5S] (Ac-KKRYSREFLLGF-NH2)
- Helicity [1]: 0%

Molecule: Ac-KKRYSRDFLLALQK(FAM)-NH2 [FAM labeled tracer peptide (KKRYSRDFLLALQK-(FAM))]
- binding result [2]: binds

Molecule: Ac-KKRYSREFLLGF-NH2 [eIF4G^D5S peptide]
- Kd [3]: 99.9 ± 6.2 nM
- Kd [4]: 195 ± 12.1 nM
